Data from ChEMBL document CHEMBL6134787, “Fexinidazole optimization: enhancing anti-leishmanial profile, metabolic stability and hERG safety” (RSC Med Chem, 2024).

Key:
Leishmania donovani [1] = assay: Antileishmanial activity against wild type Leishmania donovani HU3 promastigotes […] assessed as inhibition of parasite growth incubated for 72 hrs by automatic microtiter plate reader analysis; type: functional, organism-based
[2] = Hepatotoxicity against mouse TAMH cells assessed as cell viability at 7.8 to 125 uM incubated for 24 to 48 hrs by MTT assay; type: toxicity, cell-based; conditions: dose lower 7.8 µM, time lower 24 hrs, dose upper 125 µM, time upper 48 hrs, read-out: Activity
How it was run: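 TAMH mouse liver cells in FCS-free DMEM/F12 with 5% PANEXIN NTA, 10 mM nicotinamide and gentamicin. Seeded at 20 000/well and attached 24 h at 37 °C, 5% CO2. DMSO-diluted compounds were applied for 24 or 48 h. MTT was added for 4 h, formazan dissolved in DMSO and A570 read. Viability was background-corrected and expressed relative to DMSO controls; mean ± SD, ≥3 experiments.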

Leishmania braziliensis [3] = assay: Antileishmanial activity against wild type Leishmania braziliensis UA847 promastigotes […] assessed as inhibition of parasite growth incubated for 72 hrs by automatic microtiter plate reader analysis; type: functional, organism-based
How it was run: (§1)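 Promastigotes were grown in Schneider's medium (4 mM glutamine, gentamicin, 10% heat-inactivated FBS, pH 6.9, 27 °C). Cells were seeded at 1.5 × 10^5/well and exposed to a concentration series for 72 h at 27 °C.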

[4] = biological target: Voltage-gated inwardly rectifying potassium channel KCNH2 (Homo sapiens, UniProt Q12809); assay: Inhibition of human ERG stably overexpressed in HEK293 cells incubated for 30 mins by FLIPR assay; type: toxicity, cell-based; conditions: human, hek293, 0.5 h; time 30 min
Voltage-gated inwardly rectifying potassium channel KCNH2, sequence (Q12809 whole entry): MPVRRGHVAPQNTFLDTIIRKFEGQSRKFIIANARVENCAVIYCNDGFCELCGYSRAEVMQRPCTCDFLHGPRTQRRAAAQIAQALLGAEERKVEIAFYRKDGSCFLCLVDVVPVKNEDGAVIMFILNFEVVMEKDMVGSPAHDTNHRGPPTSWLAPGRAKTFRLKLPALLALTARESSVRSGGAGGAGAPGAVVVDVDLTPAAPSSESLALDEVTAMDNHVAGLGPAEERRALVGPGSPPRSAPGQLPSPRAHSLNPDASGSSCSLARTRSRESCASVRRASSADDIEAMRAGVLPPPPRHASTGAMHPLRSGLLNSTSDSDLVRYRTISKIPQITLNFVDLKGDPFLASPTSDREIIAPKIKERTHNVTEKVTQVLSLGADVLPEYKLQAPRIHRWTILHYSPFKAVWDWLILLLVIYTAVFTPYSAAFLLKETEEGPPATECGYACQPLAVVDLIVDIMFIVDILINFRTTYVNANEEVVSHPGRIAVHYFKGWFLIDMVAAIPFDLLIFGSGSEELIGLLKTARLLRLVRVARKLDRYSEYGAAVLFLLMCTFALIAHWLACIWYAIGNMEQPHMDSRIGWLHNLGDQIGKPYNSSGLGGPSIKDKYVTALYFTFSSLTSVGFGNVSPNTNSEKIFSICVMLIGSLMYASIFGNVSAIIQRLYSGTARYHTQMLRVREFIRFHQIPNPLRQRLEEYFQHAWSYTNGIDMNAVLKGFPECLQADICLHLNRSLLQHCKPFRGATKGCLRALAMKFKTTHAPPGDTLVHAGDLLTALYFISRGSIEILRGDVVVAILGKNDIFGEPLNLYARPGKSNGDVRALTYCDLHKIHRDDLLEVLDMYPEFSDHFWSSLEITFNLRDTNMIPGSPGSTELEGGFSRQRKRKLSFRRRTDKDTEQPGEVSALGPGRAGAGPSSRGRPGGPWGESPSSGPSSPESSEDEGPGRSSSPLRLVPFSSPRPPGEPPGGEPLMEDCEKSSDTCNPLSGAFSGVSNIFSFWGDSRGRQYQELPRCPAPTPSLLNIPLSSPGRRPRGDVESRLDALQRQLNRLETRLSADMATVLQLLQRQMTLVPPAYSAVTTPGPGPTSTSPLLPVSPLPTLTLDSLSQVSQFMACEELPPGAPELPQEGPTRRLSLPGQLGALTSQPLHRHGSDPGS

[5] = Metabolic stability in rat liver S9 fraction assessed as compound remaining at 20 uM measured after 32 mins in presence of NADP and GSH by HPLC analysis; type: ADME, subcellular; conditions: read-out: Stability
How it was run: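 Rat liver S9 (final 4 mg/mL) in 50 mM phosphate pH 7.4 with NADPH-regenerating system (0.3 mM NADP+, 5.3 mM glucose-6-phosphate, G6PDH), 10 mM MgCl2 and 5 mM EDTA. Pre-warmed 10 min at 37 °C, then 20 μM compound and 5.5 μM GSH added. Samples taken at 0, 16 and 32 min were quenched in ice-cold acetonitrile. HPLC (254/280 nm) peak area was expressed relative to 0 min.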

Leishmania major = assay: Antileishmanial activity against wild type Leishmania major FV1 promastigotes […] assessed as inhibition of parasite growth incubated for 72 hrs by automatic microtiter plate reader analysis; type: functional, organism-based; how it was run: as §1
[6] = Cytotoxicity against mouse L929 cells assessed as inhibition of cell growth incubated for 72 hrs by MTS assay; type: toxicity, cell-based
How it was run: (§2)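 Cells in DMEM + 10% heat-inactivated FBS with penicillin/streptomycin at 37 °C, 5% CO2. They were seeded at 1 × 10^4/well and incubated with a concentration series for 72 h at 37 °C. Viability was read by MTS/PMS assay at 490 nm and IC50 derived.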

Leishmania donovani [7] = assay: Antileishmanial activity against miltefosine resistant Leishmania donovani HU3MILR40 promastigotes […] assessed as inhibition of parasite growth incubated for 72 hrs by automatic microtiter plate reader analysis; type: functional, organism-based
How it was run: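 Promastigote (free parasite) assay: Schneider's Drosophila medium with 4 mM glutamine, 25 μg mL−1 gentamicin, 10% heat-inactivated FBS, pH 6.9, 27 °C. 1.5 × 10^5 promastigotes per well exposed to a concentration series for 72 h at 27 °C.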

RAW264.7 = assay: Cytotoxicity against mouse RAW264.7 cells assessed as inhibition of cell growth incubated for 72 hrs by MTS assay; type: functional, cell-based; conditions: RAW264.7, 72 h; how it was run: as §2
Leishmania amazonensis [8] = assay: Antileishmanial activity against wild type Leishmania amazonensis LV78 promastigotes […] assessed as inhibition of parasite growth incubated for 72 hrs by automatic microtiter plate reader analysis; type: functional, organism-based; how it was run: as §1
[9] = Metabolic stability in rat liver microsome assessed as compound remaining at 20 uM measured after 32 mins in presence of NADP and GSH by HPLC analysis; type: ADME; conditions: liver microsomes, read-out: Stability
How it was run: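 Rat liver microsomes (final 2 mg/mL) in 50 mM phosphate pH 7.4 with 0.3 mM NADP+, 5.3 mM glucose-6-phosphate, G6PDH, 10 mM MgCl2 and 5 mM EDTA. 20 μM compound added at 37 °C. Aliquots at 0, 16 and 32 min were quenched in ice-cold acetonitrile and centrifuged. HPLC peak area at 254/280 nm was expressed relative to 0 min.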

hERG (KCNH2) = hERG (KCNH2) (Homo sapiens, UniProt Q12809); assay: Inhibition of human ERG stably overexpressed in HEK293 cells assessed as remaining activity at 6 uM incubated for 30 mins by FLIPR assay; type: toxicity, cell-based; conditions: HEK293 cells stably overexpressing hERG, read-out: Activity
hERG (KCNH2), sequence (Q12809 whole entry): as above
How it was run: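 HEK-293 cells stably expressing hERG, seeded at 60 000/well and grown 24 h. Compounds were added in DMSO (final 0.5%) and incubated 30 min in the dark. After 20 s baseline, Tl+ stimulus (3 mM) was added and fluorescence (ex 485/em 535 nm) recorded for 2.5 min.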

Leishmania donovani [10] = assay: Antileishmanial activity against wild type Leishmania donovani HU3 amastigotes infected in mouse peritoneal macrophage assessed as inhibition of parasite growth incubated for 72 hrs by giemsa staining based analysis; type: functional, organism-based
How it was run: (§3)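 Mouse peritoneal macrophages in DMEM + 10% heat-inactivated FBS, penicillin/streptomycin; 1 × 10^5 cells per well on coverslips, adhered overnight at 37 °C, 5% CO2, non-adherent cells washed off. Infected overnight with late-log promastigotes at parasite:macrophage 40:1. Compound exposure 72 h at 37 °C; Giemsa stain, amastigotes per 100 macrophages counted, IC50 derived; means ± SD of 3–4 independent experiments.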

Leishmania amazonensis [11] = assay: Antileishmanial activity against wild type Leishmania amazonensis LV78 amastigotes infected in mouse peritoneal macrophage assessed as inhibition of parasite growth incubated for 72 hrs by giemsa staining based analysis; type: functional, organism-based
How it was run: (§4)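 Mouse peritoneal macrophages (1 × 10^5/well on coverslips, DMEM + 10% heat-inactivated FBS, penicillin/streptomycin) adhered overnight at 37 °C, 5% CO2. They were infected overnight with late-log promastigotes at a 20:1 parasite:macrophage ratio. Cells were then treated with compound for 72 h at 37 °C and Giemsa-stained. Amastigotes per 100 macrophages were counted to derive IC50; mean ± SD of 3–4 independent experiments.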

Leishmania donovani [12] = assay: Antileishmanial activity against miltefosine resistant Leishmania donovani HU3MILR40 amastigotes infected in mouse peritoneal macrophage assessed as inhibition of parasite growth incubated for 72 hrs by giemsa staining based analysis; type: functional, organism-based; how it was run: as §3
Leishmania braziliensis [13] = assay: Antileishmanial activity against wild type Leishmania braziliensis UA847 amastigotes infected in mouse peritoneal macrophage assessed as inhibition of parasite growth incubated for 72 hrs by giemsa staining based analysis; type: functional, organism-based; how it was run: as §4
[14] = Cytotoxicity against mouse peritoneal macrophage assessed as inhibition of cell growth incubated for 72 hrs by giemsa staining based analysis; type: toxicity; conditions: peritoneal macrophages

Row | SMILES | IC50 (Leishmania donovani [1]) [µM] | viability at up to 125 µM [2] [%] | IC50 (Leishmania braziliensis [3]) [µM] | IC25 [4] [µM] | remaining at 32 min, 20 µM [5] [%] | IC50 (Leishmania major) [µM] | IC50 at 72 h [6] [µM] | IC50 (Leishmania donovani [7]) [µM] | IC50 (RAW264.7) [µM] | IC50 (Leishmania amazonensis [8]) [µM] | remaining at 32 min, 20 µM [9] [%] | activity at 0.5 h, 6 µM (hERG (KCNH2)) [%] | IC50 (Leishmania donovani [10]) [µM] | IC50 (Leishmania amazonensis [11]) [µM] | IC50 (Leishmania donovani [12]) [µM] | IC50 (Leishmania braziliensis [13]) [µM] | IC50 at 72 h [14] [µM]
1 | CSc1ccc(OCc2ncc(C#N)n2C)cc1 | > 20 | > 50 | > 20 | 27.1 | 82.6 | > 20 | > 100 | > 20 | > 99.8 | > 20 | 8.2 |  |  |  |  |  | 
2 | Cn1c([N+](=O)[O-])cnc1C(=O)N1CCS(=O)(=O)CC1 | 7.5 | > 50 | 12.2 | > 6.2 | 100 | 3.4 | > 100 | 13.7 | > 100 | 13.3 | 100 |  |  |  |  |  | 
3 | CS(=O)(=O)c1ccc(OCC2Cn3cc([N+](=O)[O-])nc3O2)cc1 (configuration not stated) | > 20 | > 50 | > 20 | 15.2 | 100 | > 20 | > 100 | 4.5 | > 100 | > 20 | 100 |  |  |  |  |  | 
4 | CSc1ccc(NC(=O)c2ncc([N+](=O)[O-])n2C)cc1 | > 20 | > 50 | > 20 | > 3.1 | 6.9 | 6.5 | > 100 | > 20 | > 100 | > 20 | 0 |  |  |  |  |  | 
5 | CSc1ccc(CCc2ncc([N+](=O)[O-])n2C)cc1 | 12.5 | > 50 | 17.5 | 9.8 | 47.5 | 9.1 | > 100 | 7.1 | > 91.7 | 27.2 | 0 | 64 |  |  |  |  | 
6 | COc1ccc(Cn2ccn3cc([N+](=O)[O-])nc3c2=O)cc1 | > 12.4 | > 50 | > 20 | > 2 | 100 | 6.9 | > 100 | > 18.5 | > 100 | > 20 | 100 |  |  |  |  |  | 
7 | CSc1ccc(Cn2ccn3cc([N+](=O)[O-])nc3c2=O)cc1 | > 16.6 | > 50 | > 20 | > 2 | 100 | 8.9 | > 57.5 | > 20 | 48.1 | > 20 | 93.1 |  |  |  |  |  | 
8 | Cn1c([N+](=O)[O-])cnc1C(=O)Nc1ccc(F)cc1C(F)(F)F | 8.1 | > 50 | 2.3 | > 6.2 | 100 | 1.2 | > 100 | 12.2 | > 100 | 4.5 | 100 |  | > 10 | > 10 | > 10 | > 10 | > 100
9 | Cn1c([N+](=O)[O-])cnc1CCc1ccc(S(C)(=N)=O)cc1 (configuration not stated) | > 20 | > 50 | > 20 | 49.4 | 100 | 11.8 | > 100 | > 20 | > 100 | > 20 | 100 |  |  |  |  |  | 
10 | CSc1ccc(NCc2ncc([N+](=O)[O-])n2C)cc1 | > 20 | > 50 | > 20 | 3.1 | 73.4 | 9.5 | > 100 | 11.9 | > 100 | > 20 | 0 | 48 |  |  |  |  | 
